Measurements: ChEMBL document CHEMBL1938326, “Synthesis and in vitro and in vivo anticancer activity of novel phenylmethylene bis-isoxazolo[4,5-b]azepines” (Bioorg Med Chem Lett, 2012)
Converted amounts (≈) assume the structure as drawn. The source made the active and inactive calls. The rule behind the calls is not given here.

Columns and labels:
[1] = Cytotoxicity against […] cells after 48 hrs by MTT assay; format: functional, cell-based; details: Mus musculus, Ehrlich
How it was run: (§1)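 Cells grown with 10% FBS, 1% L-glutamine and antibiotics at 37 °C, 5% CO₂. Seeded at 1 × 10⁵ cells/mL and incubated 24 h. Compounds added from DMSO stocks, final DMSO <1%, for 48 h. MTT (2.5 mg/mL) added for 2 h, then OD read at 490 nm. IC50 (50% reduction in OD versus untreated) taken from dose–response curves; three independent determinations.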

[2] = system: HeLa; assay: Cytotoxicity against human HeLa cells after 48 hrs by MTT assay; format: functional, cell-based; how it was run: as §1
[3] = system: MCF7; assay: Cytotoxicity against human MCF7 cells after 48 hrs by MTT assay; format: functional, cell-based; details: MCF7, 48 h; how it was run: as §1
[4] = Antitumor activity against […] cells xenografted in Swiss albino mouse assessed as mean survival time at 10 mg/kg, ip qd administered for 9 days measured after 14 days (reference value: 13.7+/- 0.4 days); format: functional, Ehrlich; details: route intraperitoneal
How it was run: (§2)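 Female Swiss albino mice, 8 weeks old and 20–25 g, received 0.2 mL of 2 × 10⁶ EAC cells/mouse i.p. on day 0. Daily dosing started 24 h later and ran 9 days; controls received sterile saline i.p. After day-14 sacrifice of five per group, mortality was recorded daily for 30 days. MST = (first + last death day)/2; %ILS = [(MST treated/MST control) − 1] × 100.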

[5] = system: Mus musculus; assay: Protective effect on haemopoietic system in Swiss albino mouse xenografted with […] cells assessed as change in monocytes count at 5 mg/kg, ip qd administered for 9 days measured after 14 days (reference value: 2.4 +/- 0.1 %); format: functional, Ehrlich; details: route intraperitoneal
How it was run: (§3)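 Swiss albino female mice (8 weeks, n = 10 per group) inoculated ip with EAC cells (0.2 mL of 2 × 10⁶ cells/mouse), then dosed daily for 9 days starting 24 h after inoculation. On day 14, hemoglobin, RBC, WBC and differential leukocyte counts were compared with uninoculated normal and EAC control groups; mean ± SEM.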

[6] = system: Mus musculus; assay: Protective effect on haemopoietic system in Swiss albino mouse xenografted with […] cells assessed as change in lymphocytes count at 10 mg/kg, ip qd administered for 9 days measured after 14 days (reference value: 23 +/- 0.6 %); format: functional, Ehrlich; details: route intraperitoneal; how it was run: as §3
[7] = Antitumor activity against […] cells xenografted in Swiss albino mouse assessed as packed cell volume at 10 mg/kg, ip qd administered for 9 days measured after 14 days (reference value: 2.8 +/- 0.5 ml); format: functional, Ehrlich; details: route intraperitoneal
[8] = system: Mus musculus; assay: Protective effect on haemopoietic system in Swiss albino mouse xenografted with […] cells assessed as RBC count at 10 mg/kg, ip qd administered for 9 days measured after 14 days; format: functional, organism-based; parameters: dose 10 mg/kg; details: Ehrlich; how it was run: as §3
[9] = system: Mus musculus; assay: Protective effect on haemopoietic system in Swiss albino mouse xenografted with […] cells assessed as change in lymphocytes count at 5 mg/kg, ip qd administered for 9 days measured after 14 days (reference value: 23 +/- 0.6 %); format: functional, Ehrlich; details: route intraperitoneal; how it was run: as §3
[10] = system: Mus musculus; assay: Reduction in ascetic fluid volume in Swiss albino mouse xenografted with […] cells at 5 to 10 mg/kg, ip qd administered for 9 days measured after 14 days; format: functional, organism-based; details: Ehrlich
[11] = Antitumor activity against […] cells xenografted in Swiss albino mouse assessed as increase in life span at 5 mg/kg, ip qd administered for 9 days; format: functional, Ehrlich; details: route intraperitoneal; how it was run: as §2
[12] = system: Mus musculus; assay: Protective effect on haemopoietic system in Swiss albino mouse xenografted with […] cells assessed as change in hemoglobin level at 5 mg/kg, ip qd administered for 9 days measured after 14 days (reference value: 5.8 +/- 0.7 g%); format: functional, Ehrlich; details: route intraperitoneal; how it was run: as §3
[13] = system: Mus musculus; assay: Protective effect on haemopoietic system in Swiss albino mouse xenografted with […] cells assessed as WBC count at 5 mg/kg, ip qd administered for 9 days measured after 14 days; format: functional, organism-based; parameters: dose 5 mg/kg; details: Ehrlich; how it was run: as §3
[14] = Antitumor activity against […] cells xenografted in Swiss albino mouse assessed as change in tumor volume at 5 mg/kg, ip qd administered for 9 days measured after 14 days (reference value: 12.1 +/- 0.9 ml); format: functional, Ehrlich; details: route intraperitoneal
[15] = system: Mus musculus; assay: Protective effect on haemopoietic system in Swiss albino mouse xenografted with […] cells assessed as change in neutrophils count at 10 mg/kg, ip qd administered for 9 days measured after 14 days (reference value: 73 +/- 1.3 %); format: functional, Ehrlich; details: route intraperitoneal; how it was run: as §3
[16] = Antitumor activity against […] cells xenografted in Swiss albino mouse assessed as change in tumor volume at 10 mg/kg, ip qd administered for 9 days measured after 14 days (reference value: 12.1 +/- 0.9 ml); format: functional, Ehrlich; details: route intraperitoneal
[17] = Antitumor activity against […] cells xenografted in Swiss albino mouse assessed as packed cell volume at 5 mg/kg, ip qd administered for 9 days measured after 14 days (reference value: 2.8 +/- 0.5 ml); format: functional, Ehrlich; details: route intraperitoneal
[18] = system: Mus musculus; assay: Protective effect on haemopoietic system in Swiss albino mouse xenografted with […] cells assessed as WBC count at 10 mg/kg, ip qd administered for 9 days measured after 14 days; format: functional, organism-based; parameters: dose 10 mg/kg; details: Ehrlich; how it was run: as §3
[19] = system: Mus musculus; assay: Protective effect on haemopoietic system in Swiss albino mouse xenografted with […] cells assessed as change in monocytes count at 10 mg/kg, ip qd administered for 9 days measured after 14 days (reference value: 2.4 +/- 0.1 %); format: functional, Ehrlich; details: route intraperitoneal; how it was run: as §3
[20] = system: Mus musculus; assay: Protective effect on haemopoietic system in Swiss albino mouse xenografted with […] cells assessed as RBC count at 5 mg/kg, ip qd administered for 9 days measured after 14 days; format: functional, organism-based; parameters: dose 5 mg/kg; details: Ehrlich; how it was run: as §3
[21] = system: Ehrlich; assay: Antitumor activity against […] cells xenografted in Swiss albino mouse assessed as viable tumor cell count at 10 mg/kg, ip qd administered for 9 days measured after 14 days by trypan blue assay; format: functional, organism-based; parameters: dose 10 mg/kg
[22] = Antitumor activity against […] cells xenografted in Swiss albino mouse assessed as mean survival time at 5 mg/kg, ip qd administered for 9 days measured after 14 days (reference value: 13.7+/- 0.4 days); format: functional, Ehrlich; details: route intraperitoneal; how it was run: as §2
[23] = system: Mus musculus; assay: Protective effect on haemopoietic system in Swiss albino mouse xenografted with […] cells assessed as change in hemoglobin level at 10 mg/kg, ip qd administered for 9 days measured after 14 days (reference value: 5.8 +/- 0.7 g%); format: functional, Ehrlich; details: route intraperitoneal; how it was run: as §3
[24] = Antitumor activity against […] cells xenografted in Swiss albino mouse assessed as increase in life span at 10 mg/kg, ip qd administered for 9 days; format: functional, Ehrlich; details: route intraperitoneal; how it was run: as §2
[25] = system: Ehrlich; assay: Antitumor activity against […] cells xenografted in Swiss albino mouse assessed as viable tumor cell count at 5 mg/kg, ip qd administered for 9 days measured after 14 days by trypan blue assay; format: functional, organism-based; parameters: dose 5 mg/kg
[26] = system: Mus musculus; assay: Toxicity in Swiss albino mouse xenografted with human EAC cells assessed as change in body weight at 5 mg/kg, ip qd administered for 9 days measured after 14 days (reference value: 12.2 +/- 0.8 g); format: organism-based, Ehrlich; parameters: dose 5 mg/kg, route intraperitoneal; details: in vivo, 336 h
[27] = system: Mus musculus; assay: Protective effect on haemopoietic system in Swiss albino mouse xenografted with […] cells assessed as change in neutrophils count at 5 mg/kg, ip qd administered for 9 days measured after 14 days (reference value: 73 +/- 1.3 %); format: functional, Ehrlich; details: route intraperitoneal; how it was run: as §3
[28] = system: Mus musculus; assay: Toxicity in Swiss albino mouse xenografted with […] cells assessed as change in body weight at 10 mg/kg, ip qd administered for 9 days measured after 14 days (reference value: 12.2 +/- 0.8 g); format: organism-based, Ehrlich; parameters: dose 10 mg/kg, route intraperitoneal; details: in vivo, 336 h

COc1ccc(C(C2c3onc(C)c3N=C(c3ccccc3)CC2c2ccccc2)C2c3onc(C)c3N=C(c3ccccc3)CC2c2ccccc2)cc1 (centres undefined)
IC50 [1]: 41.9 µg/mL (≈ 58 µM) | IC50 [2]: 65.9 µg/mL (≈ 91.2 µM) | IC50 [3]: 57.3 µg/mL (≈ 79.3 µM)

Cc1ccc(C2=Nc3c(C)noc3C(C(c3ccccc3)C3c4onc(C)c4N=C(c4ccc(C)cc4)CC3c3ccccc3)C(c3ccccc3)C2)cc1 (centres undefined)
IC50 [1]: 50.1 µg/mL (≈ 69.5 µM) | IC50 [2]: 55.1 µg/mL (≈ 76.4 µM) | IC50 [3]: 55.9 µg/mL (≈ 77.5 µM)

COc1ccc(C2CC(c3ccccc3)=Nc3c(C)noc3C2C(c2ccccc2)C2c3onc(C)c3N=C(c3ccccc3)CC2c2ccc(OC)cc2)cc1 (centres undefined)
IC50 [1]: 40.1 µg/mL (≈ 53.3 µM) | IC50 [2]: 45.6 µg/mL (≈ 60.6 µM) | IC50 [3]: 53.8 µg/mL (≈ 71.5 µM)

Cc1noc2c1N=C(c1ccccc1)CC(c1ccccc1)C2C(c1ccc(Cl)cc1)C1c2onc(C)c2N=C(c2ccccc2)CC1c1ccccc1 (centres undefined)
IC50 [1]: 60.4 µg/mL (≈ 83 µM) | IC50 [2]: 55.9 µg/mL (≈ 76.9 µM) | IC50 [3]: 59 µg/mL (≈ 81.1 µM)

Cc1ccc(C(C2c3onc(C)c3N=C(c3ccccc3)CC2c2ccccc2)C2c3onc(C)c3N=C(c3ccccc3)CC2c2ccccc2)cc1 (centres undefined)
IC50 [1]: 48.2 µg/mL (≈ 68.2 µM) | IC50 [2]: 38.4 µg/mL (≈ 54.3 µM) | IC50 [3]: 41.9 µg/mL (≈ 59.3 µM)

Cc1noc2c1N=C(c1ccc(Cl)cc1)CC(c1ccccc1)C2C(c1ccccc1)C1c2onc(C)c2N=C(c2ccc(Cl)cc2)CC1c1ccccc1 (centres undefined)
IC50 [1]: 58.5 µg/mL (≈ 76.8 µM) | IC50 [2]: 60.2 µg/mL (≈ 79 µM) | IC50 [3]: 61.1 µg/mL (≈ 80.2 µM)

Cc1noc2c1N=C(c1cccs1)CC(c1ccccc1)C2C(c1ccccc1)C1c2onc(C)c2N=C(c2cccs2)CC1c1ccccc1 (centres undefined)
MSD [4]: 23.8 days | Activity [5]: 1.9% | Activity [6]: 51% | Activity [7]: 1.1 mL | Activity [8]: Active | Activity [9]: 35% | Activity [10]: Active | Activity [11]: 29.9% | Activity [12]: 7.3 g% | Activity [13]: Active | Activity [14]: 7.3 mL | Activity [15]: 36% | Activity [16]: 4.9 mL | Activity [17]: 1.8 mL | IC50 [1]: 26.1 µg/mL (≈ 37 µM) | Activity [18]: Active | Activity [19]: 1.4% | Activity [20]: Active | IC50 [2]: 28.5 µg/mL (≈ 40.4 µM) | IC50 [3]: 24.1 µg/mL (≈ 34.2 µM) | Activity [21]: Active | MSD [22]: 17.8 days | Activity [23]: 8.5 g% | Activity [24]: 73.7% | Activity [25]: Active | Activity [26]: 8.3 g | Activity [27]: 54% | Activity [28]: 6.7 g

Cc1noc2c1N=C(c1ccccc1)CC(c1ccccc1)C2C(c1ccccc1)C1c2onc(C)c2N=C(c2ccccc2)CC1c1ccccc1 (centres undefined)
IC50 [1]: 66.5 µg/mL (≈ 96 µM) | IC50 [2]: 68.7 µg/mL (≈ 99.2 µM) | IC50 [3]: 68.9 µg/mL (≈ 99.4 µM)

Cc1noc2c1N=C(c1ccco1)CC(c1ccccc1)C2C(c1ccccc1)C1c2onc(C)c2N=C(c2ccco2)CC1c1ccccc1 (centres undefined)
MSD [4]: 18.3 days | Activity [5]: 2.1% | Activity [6]: 46% | Activity [7]: 1.6 mL | Activity [8]: Active | Activity [9]: 29% | Activity [10]: Active | Activity [11]: 8.8% | Activity [12]: 6 g% | Activity [13]: Active | Activity [14]: 11 mL | Activity [15]: 49% | Activity [16]: 8.5 mL | Activity [17]: 2.1 mL | IC50 [1]: 28.9 µg/mL (≈ 43 µM) | Activity [18]: Active | Activity [19]: 1.7% | Activity [20]: Active | IC50 [2]: 32.7 µg/mL (≈ 48.6 µM) | IC50 [3]: 35.9 µg/mL (≈ 53.4 µM) | Activity [21]: Active | MSD [22]: 14.9 days | Activity [23]: 7.4 g% | Activity [24]: 33.6% | Activity [26]: 10.6 g | Activity [27]: 63% | Activity [28]: 9.6 g

Cc1ccc(C2CC(c3ccccc3)=Nc3c(C)noc3C2C(c2ccccc2)C2c3onc(C)c3N=C(c3ccccc3)CC2c2ccc(C)cc2)cc1 (centres undefined)
IC50 [1]: 51.6 µg/mL (≈ 71.6 µM) | IC50 [2]: 53.3 µg/mL (≈ 73.9 µM) | IC50 [3]: 50.1 µg/mL (≈ 69.5 µM)
